Measured values reported in ChEMBL document CHEMBL5058577, “EUbOPEN Chemogenomics Library 2 (Multiplex)” (2022).

System: U2OS
Assay: Multiplex assay against U2OS
Format: toxicity, cell-based
Conditions: human
In short: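 Cells were classed with CellPathfinder machine-learning gating, first as Hoechst high-intensity objects or normal cells, then (normal cells) as healthy, pyknosed or fragmented nuclei, and finally (pyknosed cells) as mitotic or apoptotic. Staining of live cells at seeding used Hoechst33342, BioTracker Green Microtubule Cytoskeleton Dye, MitoTracker Red and Annexin V Alexa Fluor 680, with imaging on a CQ1 microscope at 37°C and 5% CO2 after compound addition. Tubulin, mitochondrial-mass and membrane-permeability phenotypes are per cents of healthy-nucleus cells.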

[1] = 12 h, 1 µM, compound concentration 1 uM, replicate 1
[2] = 12 h, 1 µM, compound concentration 1 uM, replicate 2
[3] = 12 h, 10 µM, compound concentration 10 uM, replicate 1
[4] = 12 h, 10 µM, compound concentration 10 uM, replicate 2
[5] = 24 h, 1 µM, compound concentration 1 uM, replicate 1
[6] = 24 h, 1 µM, compound concentration 1 uM, replicate 2
[7] = 24 h, 10 µM, compound concentration 10 uM, replicate 1
[8] = 24 h, 10 µM, compound concentration 10 uM, replicate 2
[9] = 48 h, 1 µM, compound concentration 1 uM, replicate 1
[10] = 48 h, 1 µM, compound concentration 1 uM, replicate 2
[11] = 48 h, 10 µM, compound concentration 10 uM, replicate 1
[12] = 48 h, 10 µM, compound concentration 10 uM, replicate 2

Cl.N=C(N)NC(=O)Cc1c(Cl)cccc1Cl [GUANFACINE HYDROCHLORIDE]
Population Apoptotic (%) [1]: 80% | Population Fragmented Nuclei (%) [1]: 28% | Population Healthy Nuclei (%) [1]: 55% | Population Hoechst High Intensity Objects (%) [1]: 4% | Population Membrane Permeable-Phenotype (%) [1]: 5% | Population Mitochondria Different-Phenotype (%) [1]: 1% | Population Mitotic Cells (%) [1]: 19% | Population Normal (%) [1]: 95% | Population Pyknosed Nuclei (%) [1]: 16% | Population Tubulin-Different-Phenotype (%) [1]: 2% | Total Cell Count [1]: 165 | Population Apoptotic (%) [2]: 100% | Population Fragmented Nuclei (%) [2]: 20% | Population Healthy Nuclei (%) [2]: 72% | Population Hoechst High Intensity Objects (%) [2]: 2% | Population Membrane Permeable-Phenotype (%) [2]: 8% | Population Mitochondria Different-Phenotype (%) [2]: 2% | Population Mitotic Cells (%) [2]: 0% | Population Normal (%) [2]: 97% | Population Pyknosed Nuclei (%) [2]: 7% | Population Tubulin-Different-Phenotype (%) [2]: 6% | Total Cell Count [2]: 129 | Population Apoptotic (%) [3]: 87% | Population Fragmented Nuclei (%) [3]: 27% | Population Healthy Nuclei (%) [3]: 61% | Population Hoechst High Intensity Objects (%) [3]: 1% | Population Membrane Permeable-Phenotype (%) [3]: 10% | Population Mitochondria Different-Phenotype (%) [3]: 3% | Population Mitotic Cells (%) [3]: 12% | Population Normal (%) [3]: 98% | Population Pyknosed Nuclei (%) [3]: 11% | Population Tubulin-Different-Phenotype (%) [3]: 7% | Total Cell Count [3]: 280 | Population Apoptotic (%) [4]: 77% | Population Fragmented Nuclei (%) [4]: 18% | Population Healthy Nuclei (%) [4]: 74% | Population Membrane Permeable-Phenotype (%) [4]: 12% | Population Mitochondria Different-Phenotype (%) [4]: 7% | Population Mitotic Cells (%) [4]: 22% | Population Pyknosed Nuclei (%) [4]: 7% | Population Tubulin-Different-Phenotype (%) [4]: 10% | Total Cell Count [4]: 130 | Population Apoptotic (%) [5]: 75% | Population Fragmented Nuclei (%) [5]: 32% | Population Healthy Nuclei (%) [5]: 56% | Population Hoechst High Intensity Objects (%) [5]: 3% | Population Membrane Permeable-Phenotype (%) [5]: 5% | Population Mitochondria Different-Phenotype (%) [5]: 3% | Population Mitotic Cells (%) [5]: 25% | Population Normal (%) [5]: 96% | Population Pyknosed Nuclei (%) [5]: 10% | Population Tubulin-Different-Phenotype (%) [5]: 2% | Total Cell Count [5]: 194 | Population Apoptotic (%) [6]: 83% | Population Fragmented Nuclei (%) [6]: 18% | Population Healthy Nuclei (%) [6]: 74% | Population Hoechst High Intensity Objects (%) [6]: 0% | Population Membrane Permeable-Phenotype (%) [6]: 8% | Population Mitochondria Different-Phenotype (%) [6]: 4% | Population Mitotic Cells (%) [6]: 16% | Population Normal (%) [6]: 99% | Population Pyknosed Nuclei (%) [6]: 7% | Population Tubulin-Different-Phenotype (%) [6]: 5% | Total Cell Count [6]: 160 | Population Apoptotic (%) [7]: 84% | Population Fragmented Nuclei (%) [7]: 25% | Population Healthy Nuclei (%) [7]: 64% | Population Hoechst High Intensity Objects (%) [7]: 0% | Population Membrane Permeable-Phenotype (%) [7]: 9% | Population Mitochondria Different-Phenotype (%) [7]: 2% | Population Mitotic Cells (%) [7]: 15% | Population Normal (%) [7]: 99% | Population Pyknosed Nuclei (%) [7]: 9% | Population Tubulin-Different-Phenotype (%) [7]: 4% | Total Cell Count [7]: 326 | Population Apoptotic (%) [8]: 83% | Population Fragmented Nuclei (%) [8]: 15% | Population Healthy Nuclei (%) [8]: 76% | Population Hoechst High Intensity Objects (%) [8]: 2% | Population Membrane Permeable-Phenotype (%) [8]: 10% | Population Mitochondria Different-Phenotype (%) [8]: 4% | Population Mitotic Cells (%) [8]: 16% | Population Normal (%) [8]: 97% | Population Pyknosed Nuclei (%) [8]: 7% | Population Tubulin-Different-Phenotype (%) [8]: 5% | Total Cell Count [8]: 160 | Population Apoptotic (%) [9]: 89% | Population Fragmented Nuclei (%) [9]: 28% | Population Healthy Nuclei (%) [9]: 60% | Population Hoechst High Intensity Objects (%) [9]: 2% | Population Membrane Permeable-Phenotype (%) [9]: 4% | Population Mitochondria Different-Phenotype (%) [9]: 3% | Population Mitotic Cells (%) [9]: 10% | Population Normal (%) [9]: 97% | Population Pyknosed Nuclei (%) [9]: 10% | Population Tubulin-Different-Phenotype (%) [9]: 3% | Total Cell Count [9]: 262 | Population Apoptotic (%) [10]: 90% | Population Fragmented Nuclei (%) [10]: 16% | Population Healthy Nuclei (%) [10]: 73% | Population Hoechst High Intensity Objects (%) [10]: 3% | Population Membrane Permeable-Phenotype (%) [10]: 8% | Population Mitochondria Different-Phenotype (%) [10]: 4% | Population Mitotic Cells (%) [10]: 9% | Population Normal (%) [10]: 96% | Population Tubulin-Different-Phenotype (%) [10]: 6% | Total Cell Count [10]: 217 | Population Apoptotic (%) [11]: 90% | Population Fragmented Nuclei (%) [11]: 21% | Population Healthy Nuclei (%) [11]: 68% | Population Hoechst High Intensity Objects (%) [11]: 2% | Population Membrane Permeable-Phenotype (%) [11]: 8% | Population Mitochondria Different-Phenotype (%) [11]: 3% | Population Mitotic Cells (%) [11]: 9% | Population Normal (%) [11]: 97% | Population Pyknosed Nuclei (%) [11]: 10% | Population Tubulin-Different-Phenotype (%) [11]: 4% | Total Cell Count [11]: 440 | Population Apoptotic (%) [12]: 95% | Population Fragmented Nuclei (%) [12]: 14% | Population Healthy Nuclei (%) [12]: 74% | Population Hoechst High Intensity Objects (%) [12]: 1% | Population Membrane Permeable-Phenotype (%) [12]: 10% | Population Mitochondria Different-Phenotype (%) [12]: 1% | Population Mitotic Cells (%) [12]: 4% | Population Normal (%) [12]: 98% | Population Pyknosed Nuclei (%) [12]: 11% | Population Tubulin-Different-Phenotype (%) [12]: 3% | Total Cell Count [12]: 213
